According to ChEMBL document CHEMBL1157649, “Cytotoxic 2-benzylidene-6-(nitrobenzylidene)cyclohexanones which display substantially greater toxicity for neoplasms than non-malignant cells” (Bioorg Med Chem, 2010):

Assays:
Mus musculus [1] = species on record: Mus musculus; test: Toxicity in mouse; type: organism-based; conditions: in vivo
Outline: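 Neurotoxicity was recorded as the number of affected mice per number treated at each dose. Testing was run under National Institute of Neurological Disorders and Stroke screening protocols.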

HSC-4 [2] = test: Selectivity index, ratio of CC50 for human normal cells to CC50 for human HSC4 cells; type: functional
Outline: (§1)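 The index is the average CC50 toward the three normal cell types (HGF, HPC, HPLF) divided by the CC50 toward the indicated malignant line.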

Mus musculus [3] = test: Neurotoxicity in mouse assessed at 30 to 300 mg/kg, ip after 4 hrs; type: toxicity, organism-based; set-up: dose 30-300 mg/kg, route intraperitoneal; conditions: in vivo
Outline: (§2)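 Mice received 30, 100 or 300 mg/kg intraperitoneally and were examined at 0.5 and 4 h for mortality and neurological deficit, following NINDS screening protocols. Results were recorded as the number of mice showing a deficit over the number treated per dose.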

[4] = Cytotoxicity against human HPLF cells after 24 hrs; type: cell-based; conditions: for CC50 at 24 h: HPLF cells; for CC50: hplf, 24 h
Outline: (§3)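 Cells (HGF gingival fibroblasts, HPC pulp cells, HPLF periodontal ligament fibroblasts, HSC-2 and HSC-4 squamous carcinoma, HL-60 promyelocytic leukemia) were exposed to graded concentrations for 24 h, up to a maximum of 400 μM. CC50 is the concentration reducing viable cell number by 50%, taken from dose–response curves. Values are from duplicate determinations differing by less than 5%.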

HL-60 [5] = test: Cytotoxicity against human HL60 cells after 24 hrs; type: functional; conditions: HL-60, 24 h; outline: as §3
HSC-2 [6] = test: Selectivity index, ratio of CC50 for human normal cells to CC50 for human HSC2 cells; type: functional; outline: as §1
[7] = Cytotoxicity against human HPC cells after 24 hrs; type: cell-based; conditions: for CC50 at 24 h: HPC cells; for CC50: hpc, 24 h; outline: as §3
HL-60 [8] = test: Selectivity index, ratio of CC50 for human normal cells to CC50 for human HL60 cells; type: functional; outline: as §1
[9] = Partition coefficient, log P of the compound; type: physicochemical; conditions: octanol/water
Mus musculus [10] = test: Neurotoxicity in mouse assessed at 30 to 300 mg/kg, ip after 0.5 hrs; type: toxicity, organism-based; set-up: dose 30-300 mg/kg, route intraperitoneal; conditions: in vivo; outline: as §2
HSC-2 [11] = test: Cytotoxicity against human HSC2 cells after 24 hrs; type: functional; conditions: HSC-2, 24 h; outline: as §3
Mus musculus [12] = test: Toxicity in mouse assessed as induction of mortality at 30 to 300 mg/kg, ip; type: organism-based; set-up: dose 30-300 mg/kg, route intraperitoneal; conditions: in vivo
HSC-4 [13] = test: Cytotoxicity against human HSC4 cells after 24 hrs; type: functional; conditions: HSC-4, 24 h; outline: as §3
[14] = Cytotoxicity against human HGF cells after 24 hrs; type: cell-based; conditions: for CC50 at 24 h: HGF cells; for CC50: hgf, 24 h; outline: as §3

Compound	Activity (Mus musculus [1]) [mg/kg]	Selectivity Index (HSC-4 [2])	Activity (Mus musculus [3])	CC50 at 24 h [4] [µM]	CC50 (HL-60 [5]) [µM]	Selectivity Index (HSC-2 [6])	CC50 at 24 h [7] [µM]	Selectivity Index (HL-60 [8])	logP [9]	Activity (Mus musculus [10])	CC50 (HSC-2 [11]) [µM]	Activity (Mus musculus [12])	CC50 (HSC-4 [13]) [µM]	CC50 at 24 h [14] [µM]	CC50 [4] [µM]	CC50 [7] [µM]	CC50 [14] [µM]
N[C@@H](Cc1ccc(N(CCCl)CCCl)cc1)C(=O)O	4																
COc1ccc(/C=C2\CCC/C(=C\c3ccc([N+](=O)[O-])cc3)C2=O)cc1		1	Non-toxic	> 400	> 400	1	> 400	1	4.98	Non-toxic	> 400	Non-toxic	> 400	> 400			
O=C1/C(=C/c2ccc(F)cc2)CCC/C1=C\c1ccccc1[N+](=O)[O-]			Non-toxic		3					Non-toxic	2.7	Non-toxic	2.2		67	11	82
COc1cc(OC)c(/C=C2\CCC/C(=C\c3ccc([N+](=O)[O-])cc3)C2=O)c(OC)c1		1	Non-toxic		11	1		>36		Non-toxic	> 400	Non-toxic	> 400		> 400	> 400	> 400
Cc1ccc(/C=C2\CCC/C(=C\c3cccc([N+](=O)[O-])c3)C2=O)cc1		>7.4	Non-toxic		38	>20		>8.7	5.35	Non-toxic	17	Non-toxic	45		> 400	192	> 400
COc1cc(/C=C2\CCC/C(=C\c3ccc([N+](=O)[O-])cc3)C2=O)cc(OC)c1OC		236		378	1.1	466	347	322	4.56		0.76	Non-toxic	1.5	336			
Cc1ccc(/C=C2\CCC/C(=C\c3ccc([N+](=O)[O-])cc3)C2=O)cc1		>22			27	>42		>10	5.38		6.6	Non-toxic	13		348	92	> 400
COc1ccc(/C=C2\CCC/C(=C\c3ccc([N+](=O)[O-])cc3)C2=O)c(OC)c1OC		1	Non-toxic		> 400	1		1		Non-toxic	> 400	Non-toxic	> 400		> 400	> 400	> 400
